Among the data in ChEMBL document CHEMBL1134978, “Novel 2,5-dideoxystreptamine derivatives targeting the ribosomal decoding site RNA” (Bioorg Med Chem Lett, 2002) are IC50 values, retold here.

SMILES strings stand for the structures. pIC50: −log10 of the molar value.

A word on the pIC50: it is the IC50 on a negative log10 scale, so that one unit is a factor of ten. High values mean a small IC50, low ones a large IC50.

The target of this assay is Nucleic Acid. As to the kind of experiment: In vitro inhibition of decoding site of bacterial rRNA (within the 30S ribosomal subunit) encoding luciferase reporter in transcription-translation assay. The class given is functional, Bacteria. In short, it runs like this:
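Coupled transcription–translation in bacterial S30 extract. Compounds were preincubated with the extract, then NTPs, amino acids and a plasmid encoding firefly luciferase were added, and plates were incubated 20 min at 25 °C. After chilling on ice, luciferin substrate was added for 15 min at room temperature and luminescence was read. Doses spanned 1 mM to 100 nM with six replicates per concentration. IC50 came from a variable-slope fit of light units vs log(c).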
`NC1CC(N)C(C(=O)N2CCNCC2)CC1O` (configuration not stated): the pIC50 was below 3.00.
`NC1CC(N)C(C(=O)NCCCN2CCCC2=O)CC1O` (configuration not stated): the pIC50 is below 3.00.
With `N#Cc1cccc(NC(=O)C2CC(O)C(N)CC2N)c1` (configuration not stated) the figure was 3.35.
On to `NC1CC(N)C(C(=O)NCCN2CCOCC2)CC1O` (configuration not stated), for which the pIC50 was below 3.00.
`NC(=O)C1CC(O)C(N)CC1N` (configuration not stated) gave a pIC50 below 3.00.
With `NC1CC(N)C(C(=O)Nc2ccc(-c3cnco3)cc2)CC1O` (configuration not stated) the figure was 4.23; with `N[C@@H]1C[C@H](N)[C@@H](O)[C@H](O)[C@H]1O`, below 3.00; with `NC1CC(N)C(C(=O)N2CCC3(CC2)OCCO3)CC1O` (configuration not stated), below 3.00.
As for `NC1CC(N)C(C(=O)Nc2ccc(-n3ccnc3)cc2)CC1O` (configuration not stated), the figure is 3.54; as for `NC(=O)[C@H]1CCCN1C(=O)C1CC(O)C(N)CC1N` (some centres not stated), below 3.00; as for `NC1CC(N)C(C(=O)N2CCN(C3=NCCCN3)CC2)CC1O` (configuration not stated), below 3.00.
With `NC1CC(N)C(OC2OC(CO)C(O)C(O)C2N)C(O)C1O` (configuration not stated) the figure was 5.41.
